Measurements reported in ChEMBL document CHEMBL2157875, “Design, synthesis and in vitro evaluation of a series of α-substituted phenylpropanoic acid PPARγ agonists to further investigate the stereochemistry-activity relationship” (Bioorg Med Chem, 2012).

Assays:
Type in all cases: cell-based
[1] = target: T1, Peroxisome proliferator-activated receptor alpha (Homo sapiens, UniProt Q07869); experiment: Transactivation of human PPARalpha expressed in human HEK293 cells after 16 to 20 hrs by dual luciferase beta-galactosidase reporter gene assay
T1 sequence (Q07869 whole entry): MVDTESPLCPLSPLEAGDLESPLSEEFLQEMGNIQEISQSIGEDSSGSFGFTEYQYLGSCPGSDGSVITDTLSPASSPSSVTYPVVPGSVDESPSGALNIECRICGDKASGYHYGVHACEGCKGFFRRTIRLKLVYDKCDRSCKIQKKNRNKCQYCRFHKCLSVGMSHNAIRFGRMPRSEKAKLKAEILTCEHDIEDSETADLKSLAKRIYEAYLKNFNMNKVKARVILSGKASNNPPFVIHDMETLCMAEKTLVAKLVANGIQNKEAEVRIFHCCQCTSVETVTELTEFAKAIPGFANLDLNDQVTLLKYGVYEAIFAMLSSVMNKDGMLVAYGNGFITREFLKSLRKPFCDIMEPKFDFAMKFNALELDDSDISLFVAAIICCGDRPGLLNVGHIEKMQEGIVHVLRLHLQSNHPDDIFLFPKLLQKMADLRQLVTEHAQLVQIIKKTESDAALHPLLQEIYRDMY
Method in brief: (§1)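 HEK293 cells were grown in DMEM with 5% FBS and antibiotic-antimycotic at 37 °C in 5% CO2. They were co-transfected by calcium phosphate with 50 ng reporter, 20 ng pCMX-β-galactosidase and 15 ng of each receptor plasmid, made up to 150 ng with pGEM carrier. Ligands were added 8 h later and cells harvested about 16–20 h after. Luciferase was normalized to β-galactosidase; means of triplicates.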

[2] = target: T2, Peroxisome proliferator-activated receptor gamma (Homo sapiens) (UniProt P37231); experiment: Transactivation of human PPARgamma expressed in human HEK293 cells assessed as concentration required for maximum activity after 16 to 20 hrs by dual luciferase beta-galactosidase reporter gene assay; method in brief: as §1
T2 sequence (whole entry): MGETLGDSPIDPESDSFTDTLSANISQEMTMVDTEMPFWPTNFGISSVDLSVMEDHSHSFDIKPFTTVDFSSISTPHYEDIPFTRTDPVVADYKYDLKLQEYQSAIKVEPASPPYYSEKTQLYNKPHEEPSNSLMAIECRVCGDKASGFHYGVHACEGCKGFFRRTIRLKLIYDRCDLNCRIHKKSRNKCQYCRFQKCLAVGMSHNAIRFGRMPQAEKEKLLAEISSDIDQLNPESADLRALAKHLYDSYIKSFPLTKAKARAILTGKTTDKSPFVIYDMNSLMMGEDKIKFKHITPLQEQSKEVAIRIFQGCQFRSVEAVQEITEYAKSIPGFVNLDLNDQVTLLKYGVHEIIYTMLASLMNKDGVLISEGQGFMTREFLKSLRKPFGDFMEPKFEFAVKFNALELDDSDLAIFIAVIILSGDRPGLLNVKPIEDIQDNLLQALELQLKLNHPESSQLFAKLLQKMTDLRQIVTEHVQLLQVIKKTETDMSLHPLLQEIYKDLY

[3] = target: PPAR delta/gamma (Homo sapiens) (UniProt P37231+Q03181); experiment: Selectivity ratio of EC50 for human PPARdelta expressed in human HEK293 cells to EC50 for human PPARgamma expressed in human HEK293 cells
[4] = target: T3, Peroxisome proliferator-activated receptor gamma (Homo sapiens, UniProt P37231); experiment: Transactivation of human PPARgamma expressed in human HEK293 cells after 16 to 20 hrs by dual luciferase beta-galactosidase reporter gene assay; method in brief: as §1
T3 sequence (P37231 whole entry): T2 sequence (whole entry)

HEK293 = experiment: Selectivity ratio of EC50 for human PPARalpha expressed in human HEK293 cells to EC50 for human PPARgamma expressed in human HEK293 cells
[5] = target: T4, Peroxisome proliferator-activated receptor delta (Homo sapiens, UniProt Q03181); experiment: Transactivation of human PPARdelta expressed in human HEK293 cells after 16 to 20 hrs by dual luciferase beta-galactosidase reporter gene assay
T4 sequence (Q03181 whole entry): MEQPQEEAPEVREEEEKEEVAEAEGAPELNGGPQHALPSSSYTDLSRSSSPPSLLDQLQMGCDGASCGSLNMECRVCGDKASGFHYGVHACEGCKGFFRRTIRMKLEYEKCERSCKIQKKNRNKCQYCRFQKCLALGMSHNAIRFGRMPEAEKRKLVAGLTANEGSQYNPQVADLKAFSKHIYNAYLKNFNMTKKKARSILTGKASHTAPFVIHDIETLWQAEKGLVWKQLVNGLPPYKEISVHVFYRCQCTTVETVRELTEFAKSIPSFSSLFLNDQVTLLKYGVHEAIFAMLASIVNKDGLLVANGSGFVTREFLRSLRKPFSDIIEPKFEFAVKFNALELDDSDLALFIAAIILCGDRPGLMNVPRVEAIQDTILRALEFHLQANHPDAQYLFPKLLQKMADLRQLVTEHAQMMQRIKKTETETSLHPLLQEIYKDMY
Method in brief: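 HEK293 cells grown in DMEM with 5% FBS and antibiotic-antimycotic at 37 °C, 5% CO₂. Calcium phosphate cotransfection per well of 50 ng reporter, 20 ng pCMX-β-galactosidase, 15 ng receptor expression plasmid, pGEM carrier to 150 ng. Ligands added 8 h post-transfection, cells harvested ~16–20 h later. Luciferase normalised to β-galactosidase; means of triplicates.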

Compound | EC50 [1] [nM] | Activity [2] [µM] | Ratio EC50 [3] | EC50 [4] [nM] | EC50 [5] [nM] | Ratio EC50 (HEK293)
CCCOc1ccc(C[C@H](CC2CCCCC2)C(=O)O)cc1CNC(=O)c1ccc(C23CC4CC(CC(C4)C2)C3)cc1 |  | 1 | 240 | 22 |  | 240
CCCOc1ccc(C[C@@H](CC2CCCCC2)C(=O)O)cc1CNC(=O)c1ccc(C23CC4CC(CC(C4)C2)C3)cc1 |  | 1 | 240 | 12 |  | 240
CCCOc1ccc(C[C@H](CC)C(=O)O)cc1CNC(=O)c1ccc(C23CC4CC(CC(C4)C2)C3)cc1 |  |  |  |  | 130 | 

More lines, main results first:

EC50 [1] [nM] | Activity [2] [µM] | Ratio EC50 [3] | EC50 [4] [nM] | EC50 [5] [nM] | Compound | Ratio EC50 (HEK293)
1760 | 1 | 50 | 34 |  | CCCOc1ccc(C[C@@H](CCc2ccccc2)C(=O)O)cc1CNC(=O)c1ccc(C23CC4CC(CC(C4)C2)C3)cc1 | 50
770 | 0.05 | 50 | 9.2 |  | CCCOc1ccc(C[C@H](CCc2ccccc2)C(=O)O)cc1CNC(=O)c1ccc(C23CC4CC(CC(C4)C2)C3)cc1 | 50
